# From ChEMBL document CHEMBL3769376, “Discovery of I-BRD9, a Selective Cell Active Chemical Probe for Bromodomain Containing Protein 9 Inhibition” (J Med Chem, 2016)
# The source made the active and inactive calls. The calls are words filed in the database; no cut-off is given here.
# Experiments:
# [1] = target: Alpha-2C adrenergic receptor (Homo sapiens) (UniProt P18825); experiment: Inhibition of human alpha 2c adrenergic receptor at <5 uM by TR-FRET assay
# [2] = target: 5-hydroxytryptamine receptor 2A (Homo sapiens) (UniProt P28223); experiment: Antagonist activity at human 5HT2A receptor assessed as change in intracellular calcium level at <5 uM by fluorescence assay; assay type: functional, cell-based
# Homo sapiens [3] = organism: Homo sapiens; experiment: Positive modulator activity at human GABA-A receptor at <5 uM by electrophysiology
# [4] = target: Muscarinic acetylcholine receptor M1 (Homo sapiens) (UniProt P11229); experiment: Agonist activity at human muscarinic 1 receptor assessed as change in intracellular calcium level at <5 uM by fluorescence assay; assay type: functional, cell-based
# [5] = target: Nuclear receptor subfamily 1 group I member 2 (Homo sapiens, UniProt O75469); experiment: Agonist activity at human PXR at <5 uM by luciferase reporter gene assay
# [6] = Lipophilicity, logD of the compound at pH 7.4; assay type: physicochemical; details: buffer
# [7] = target: Amine oxidase [flavin-containing] A (Homo sapiens, UniProt P21397); experiment: Inhibition of human MAO-A at <5 uM by FLINT assay
# [8] = target: 5-hydroxytryptamine receptor 3A (Homo sapiens) (UniProt P46098); experiment: Antagonist activity at human 5HT3 receptor assessed as change in intracellular calcium level at <5 uM by fluorescence assay; assay type: cell-based
# [9] = target: Alpha-1B adrenergic receptor (Homo sapiens) (UniProt P35368); experiment: Antagonist activity at human Alpha 1b adrenergic receptor assessed as change in intracellular calcium level at <5 uM by fluorescence assay; assay type: functional, cell-based
# [10] = target: Histamine H1 receptor (Homo sapiens) (UniProt P35367); experiment: Antagonist activity at human histamine H1 receptor assessed as change in intracellular calcium level at <5 uM by fluorescence assay; assay type: functional, cell-based
# [11] = Aqueous solubility of the compound in PBS at pH 7.4 by chemiluminescent nitrogen detection method; assay type: physicochemical
# Procedure, shortened: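 A 10 mM DMSO stock was precipitated into pH7.4 phosphate buffered saline at 5% DMSO. Dissolved compound was quantified by chemiluminescent nitrogen detection.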
# [12] = target: Beta-2 adrenergic receptor (Homo sapiens) (UniProt P07550); experiment: Antagonist activity at human beta-2 adrenergic receptor at <5 uM by TR-FRET assay
# [13] = target: Prostaglandin G/H synthase 2 (Homo sapiens) (UniProt P35354); experiment: Inhibition of human COX2 at <5 uM by FLINT assay
# [14] = target: D(2) dopamine receptor (Homo sapiens) (UniProt P14416); experiment: Agonist activity at human D2 dopamine receptor at <5 uM by scintillation proximity assay
# [15] = target: Voltage-dependent L-type calcium channel subunit alpha-1C (Homo sapiens, UniProt Q13936); experiment: Inhibition of human Cav1.2 channel at <5 uM by electrophysiology
# [16] = target: T1, Bromodomain-containing protein 9 (Homo sapiens) (UniProt Q9H8M2); details: Kasumi 1, 10 uM
# T1 sequence (whole entry): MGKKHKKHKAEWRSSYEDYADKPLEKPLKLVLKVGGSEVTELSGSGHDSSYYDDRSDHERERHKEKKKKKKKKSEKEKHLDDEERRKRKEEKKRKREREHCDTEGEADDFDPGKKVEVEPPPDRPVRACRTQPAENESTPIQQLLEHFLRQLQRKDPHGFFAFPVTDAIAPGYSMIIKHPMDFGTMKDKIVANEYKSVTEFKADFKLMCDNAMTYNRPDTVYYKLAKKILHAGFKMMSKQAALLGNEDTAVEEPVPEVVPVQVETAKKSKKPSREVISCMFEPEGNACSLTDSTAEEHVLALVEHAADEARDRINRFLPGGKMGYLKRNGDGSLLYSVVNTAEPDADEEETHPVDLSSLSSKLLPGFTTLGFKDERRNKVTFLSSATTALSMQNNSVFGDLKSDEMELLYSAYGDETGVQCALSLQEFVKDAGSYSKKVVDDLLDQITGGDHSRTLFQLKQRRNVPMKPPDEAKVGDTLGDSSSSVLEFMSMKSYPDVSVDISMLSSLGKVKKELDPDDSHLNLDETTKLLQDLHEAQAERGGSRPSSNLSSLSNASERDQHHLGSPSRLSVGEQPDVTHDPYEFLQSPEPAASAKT
# [17] = target: Cannabinoid receptor 2 (Homo sapiens) (UniProt P34972); experiment: Agonist activity at human CB2 receptor at <5 uM by Yeast FDLu assay
# Homo sapiens [18] = organism: Homo sapiens; experiment: Agonist activity at human GABA-A receptor at <5 uM by electrophysiology
# [19] = target: Substance-P receptor (Homo sapiens) (UniProt P25103); experiment: Antagonist activity at human NK1 receptor assessed as change in intracellular calcium level at <5 uM by fluorescence assay; assay type: functional, cell-based
# [20] = target: Vasopressin V1a receptor (Homo sapiens) (UniProt P37288); experiment: Antagonist activity at human vasopressin V1a receptor assessed as change in intracellular calcium level at <5 uM by fluorescence assay; assay type: functional, cell-based
# [21] = target: Adenosine receptor A2a (Homo sapiens) (UniProt P29274); experiment: Agonist activity at human Adenosine A2a receptor at <5 uM by TR-FRET assay
# [22] = target: 5-hydroxytryptamine receptor 3A (Homo sapiens) (UniProt P46098); experiment: Agonist activity at human 5HT3 receptor assessed as change in intracellular calcium level at <5 uM by fluorescence assay; assay type: cell-based
# [23] = target: Acetylcholine receptor subunit alpha (Homo sapiens) (UniProt P02708); experiment: Inhibition of human alpha1 nACHR assessed as change in intracellular calcium level at <5 uM by fluorescence assay; assay type: cell-based
# Sequence of 5-hydroxytryptamine receptor 3A (Homo sapiens) (P46098 whole entry): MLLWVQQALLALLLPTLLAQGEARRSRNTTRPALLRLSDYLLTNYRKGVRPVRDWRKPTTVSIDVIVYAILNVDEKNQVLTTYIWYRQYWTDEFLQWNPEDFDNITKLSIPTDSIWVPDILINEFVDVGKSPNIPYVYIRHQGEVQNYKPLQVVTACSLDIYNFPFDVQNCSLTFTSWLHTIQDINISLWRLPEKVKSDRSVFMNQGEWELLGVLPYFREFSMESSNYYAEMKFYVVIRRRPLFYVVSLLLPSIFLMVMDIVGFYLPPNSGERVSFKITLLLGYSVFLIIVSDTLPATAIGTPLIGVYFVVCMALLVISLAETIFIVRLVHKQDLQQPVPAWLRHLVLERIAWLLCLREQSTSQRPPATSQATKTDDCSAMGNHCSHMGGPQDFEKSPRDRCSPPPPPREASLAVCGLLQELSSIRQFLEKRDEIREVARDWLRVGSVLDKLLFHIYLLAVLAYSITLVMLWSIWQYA
# Sequence of Nuclear receptor subfamily 1 group I member 2 (O75469 whole entry): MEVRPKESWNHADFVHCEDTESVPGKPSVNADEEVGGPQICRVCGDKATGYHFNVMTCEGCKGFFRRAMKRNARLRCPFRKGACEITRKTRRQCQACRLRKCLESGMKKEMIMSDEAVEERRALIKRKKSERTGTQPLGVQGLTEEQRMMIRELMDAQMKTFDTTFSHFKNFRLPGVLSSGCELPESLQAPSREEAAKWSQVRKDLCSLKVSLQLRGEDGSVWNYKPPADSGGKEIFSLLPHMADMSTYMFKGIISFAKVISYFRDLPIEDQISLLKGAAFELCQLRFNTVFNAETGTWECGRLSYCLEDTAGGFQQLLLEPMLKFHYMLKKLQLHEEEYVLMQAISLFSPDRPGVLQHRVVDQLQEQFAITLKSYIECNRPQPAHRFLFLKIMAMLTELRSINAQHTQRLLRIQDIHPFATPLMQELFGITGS
# Sequence of Prostaglandin G/H synthase 2 (Homo sapiens) (P35354 whole entry): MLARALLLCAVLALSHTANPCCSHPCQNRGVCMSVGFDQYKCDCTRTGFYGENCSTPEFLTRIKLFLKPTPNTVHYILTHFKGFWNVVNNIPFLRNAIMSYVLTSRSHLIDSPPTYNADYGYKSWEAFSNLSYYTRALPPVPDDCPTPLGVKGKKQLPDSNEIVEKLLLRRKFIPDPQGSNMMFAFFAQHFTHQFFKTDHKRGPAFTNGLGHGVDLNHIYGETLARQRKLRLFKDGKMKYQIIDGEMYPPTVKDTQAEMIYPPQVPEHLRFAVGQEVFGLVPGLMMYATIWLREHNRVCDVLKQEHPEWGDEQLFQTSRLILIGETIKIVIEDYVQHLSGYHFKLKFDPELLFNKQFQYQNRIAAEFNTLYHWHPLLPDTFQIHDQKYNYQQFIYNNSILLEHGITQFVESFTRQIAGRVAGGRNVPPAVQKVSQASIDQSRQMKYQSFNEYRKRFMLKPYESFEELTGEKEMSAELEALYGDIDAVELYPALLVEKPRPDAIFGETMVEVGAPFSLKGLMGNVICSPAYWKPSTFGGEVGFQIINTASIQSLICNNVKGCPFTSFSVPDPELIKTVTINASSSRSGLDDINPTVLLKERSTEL
# Sequence of Voltage-dependent L-type calcium channel subunit alpha-1C (Q13936 whole entry): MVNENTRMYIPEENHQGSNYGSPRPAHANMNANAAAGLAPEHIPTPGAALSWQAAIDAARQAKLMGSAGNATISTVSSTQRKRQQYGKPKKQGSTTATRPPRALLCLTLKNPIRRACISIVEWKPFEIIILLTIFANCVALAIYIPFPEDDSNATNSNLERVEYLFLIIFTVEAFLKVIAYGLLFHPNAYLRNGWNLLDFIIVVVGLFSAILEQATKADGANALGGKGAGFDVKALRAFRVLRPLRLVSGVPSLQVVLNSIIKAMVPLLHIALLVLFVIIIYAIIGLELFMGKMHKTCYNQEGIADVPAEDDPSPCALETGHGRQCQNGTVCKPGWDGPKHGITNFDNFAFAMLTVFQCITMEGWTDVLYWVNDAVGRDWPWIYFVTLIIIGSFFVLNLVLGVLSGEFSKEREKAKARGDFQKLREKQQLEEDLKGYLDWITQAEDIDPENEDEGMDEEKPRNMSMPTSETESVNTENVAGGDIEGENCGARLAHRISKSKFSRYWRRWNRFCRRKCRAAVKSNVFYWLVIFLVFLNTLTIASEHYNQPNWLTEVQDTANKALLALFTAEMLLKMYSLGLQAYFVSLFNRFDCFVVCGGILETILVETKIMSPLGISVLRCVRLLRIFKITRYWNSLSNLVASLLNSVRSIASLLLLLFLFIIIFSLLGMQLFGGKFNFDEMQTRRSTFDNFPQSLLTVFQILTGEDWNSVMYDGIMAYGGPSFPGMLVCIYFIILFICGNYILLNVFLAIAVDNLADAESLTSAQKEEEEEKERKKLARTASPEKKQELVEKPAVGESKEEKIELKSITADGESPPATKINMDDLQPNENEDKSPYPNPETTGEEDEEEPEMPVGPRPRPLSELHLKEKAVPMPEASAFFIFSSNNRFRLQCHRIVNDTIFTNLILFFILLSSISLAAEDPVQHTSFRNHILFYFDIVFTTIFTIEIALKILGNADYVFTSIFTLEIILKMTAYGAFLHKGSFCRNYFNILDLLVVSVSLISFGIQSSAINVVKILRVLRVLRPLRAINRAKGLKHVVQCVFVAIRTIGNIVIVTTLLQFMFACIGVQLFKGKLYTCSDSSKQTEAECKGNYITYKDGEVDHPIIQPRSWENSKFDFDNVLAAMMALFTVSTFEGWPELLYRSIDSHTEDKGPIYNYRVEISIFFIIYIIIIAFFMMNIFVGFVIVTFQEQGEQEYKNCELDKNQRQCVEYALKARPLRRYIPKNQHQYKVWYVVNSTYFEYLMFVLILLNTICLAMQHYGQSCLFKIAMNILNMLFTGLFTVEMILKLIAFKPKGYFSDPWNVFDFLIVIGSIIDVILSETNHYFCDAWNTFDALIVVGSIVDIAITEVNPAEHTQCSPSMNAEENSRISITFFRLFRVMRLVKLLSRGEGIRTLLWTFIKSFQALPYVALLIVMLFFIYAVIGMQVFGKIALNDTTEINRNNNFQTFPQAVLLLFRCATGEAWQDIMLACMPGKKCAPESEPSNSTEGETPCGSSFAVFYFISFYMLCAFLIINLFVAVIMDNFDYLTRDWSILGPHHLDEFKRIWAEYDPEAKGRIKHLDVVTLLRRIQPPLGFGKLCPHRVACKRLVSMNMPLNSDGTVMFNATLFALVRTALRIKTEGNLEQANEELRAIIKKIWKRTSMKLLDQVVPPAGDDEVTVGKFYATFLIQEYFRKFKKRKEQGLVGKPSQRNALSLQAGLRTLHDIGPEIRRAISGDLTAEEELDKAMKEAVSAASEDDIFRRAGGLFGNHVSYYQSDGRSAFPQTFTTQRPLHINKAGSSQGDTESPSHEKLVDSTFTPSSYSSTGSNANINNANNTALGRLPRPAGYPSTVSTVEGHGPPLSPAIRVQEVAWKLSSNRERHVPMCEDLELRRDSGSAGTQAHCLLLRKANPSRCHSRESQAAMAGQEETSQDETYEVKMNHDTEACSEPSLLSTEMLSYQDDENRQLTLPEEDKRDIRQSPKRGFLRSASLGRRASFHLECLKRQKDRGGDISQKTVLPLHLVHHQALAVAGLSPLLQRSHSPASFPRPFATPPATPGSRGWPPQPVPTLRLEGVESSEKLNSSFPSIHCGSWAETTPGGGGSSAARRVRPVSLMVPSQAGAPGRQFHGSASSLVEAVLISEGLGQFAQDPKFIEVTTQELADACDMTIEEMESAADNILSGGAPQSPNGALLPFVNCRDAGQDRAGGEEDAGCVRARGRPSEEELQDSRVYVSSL
# Sequence of Muscarinic acetylcholine receptor M1 (Homo sapiens) (P11229 whole entry): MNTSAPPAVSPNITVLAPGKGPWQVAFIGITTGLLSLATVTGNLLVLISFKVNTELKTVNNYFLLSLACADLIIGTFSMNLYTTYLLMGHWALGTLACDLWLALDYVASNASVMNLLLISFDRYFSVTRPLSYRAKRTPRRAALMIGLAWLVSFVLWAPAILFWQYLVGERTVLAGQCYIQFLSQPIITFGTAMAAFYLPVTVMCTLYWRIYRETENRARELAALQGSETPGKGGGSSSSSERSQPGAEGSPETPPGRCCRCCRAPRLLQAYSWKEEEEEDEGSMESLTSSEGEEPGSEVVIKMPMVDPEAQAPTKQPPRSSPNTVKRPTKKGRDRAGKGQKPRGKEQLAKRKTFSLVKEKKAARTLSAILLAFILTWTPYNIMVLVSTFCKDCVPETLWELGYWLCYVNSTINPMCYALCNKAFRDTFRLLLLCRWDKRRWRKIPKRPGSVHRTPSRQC
# Sequence of D(2) dopamine receptor (Homo sapiens) (P14416 whole entry): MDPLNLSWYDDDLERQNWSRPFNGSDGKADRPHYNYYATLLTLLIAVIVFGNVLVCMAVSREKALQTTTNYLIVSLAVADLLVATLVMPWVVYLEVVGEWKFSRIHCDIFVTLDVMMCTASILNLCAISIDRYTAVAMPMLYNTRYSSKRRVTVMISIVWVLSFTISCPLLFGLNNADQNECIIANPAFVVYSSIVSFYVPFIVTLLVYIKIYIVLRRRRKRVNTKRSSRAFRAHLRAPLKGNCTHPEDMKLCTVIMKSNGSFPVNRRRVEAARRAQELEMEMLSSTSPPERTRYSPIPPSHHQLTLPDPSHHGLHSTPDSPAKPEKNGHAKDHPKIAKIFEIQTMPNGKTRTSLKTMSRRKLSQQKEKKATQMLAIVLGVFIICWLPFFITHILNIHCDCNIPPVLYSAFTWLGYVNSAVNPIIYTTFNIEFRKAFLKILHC
# Sequence of Vasopressin V1a receptor (Homo sapiens) (P37288 whole entry, looked up): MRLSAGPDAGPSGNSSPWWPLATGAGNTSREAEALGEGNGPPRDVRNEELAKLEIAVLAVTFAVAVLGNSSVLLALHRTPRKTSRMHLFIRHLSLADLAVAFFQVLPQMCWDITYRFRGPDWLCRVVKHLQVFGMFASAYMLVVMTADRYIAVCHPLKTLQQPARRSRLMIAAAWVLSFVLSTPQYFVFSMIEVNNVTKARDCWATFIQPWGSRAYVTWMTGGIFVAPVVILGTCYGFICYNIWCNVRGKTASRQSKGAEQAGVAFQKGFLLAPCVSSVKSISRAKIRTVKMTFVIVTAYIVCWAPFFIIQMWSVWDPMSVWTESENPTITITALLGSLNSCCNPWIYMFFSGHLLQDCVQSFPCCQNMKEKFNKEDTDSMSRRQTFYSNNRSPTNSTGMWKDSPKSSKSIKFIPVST
smiles,measurement,setting,value
CCn1cc(-c2cccc(C(F)(F)F)c2)c2sc(C(=N)NC3CCS(=O)(=O)CC3)cc2c1=O,inhibition,[1],inactive
same,inhibition,[2],inactive
same,Activity,Homo sapiens [3],inactive
same,Activity,[4],inactive
same,Activity,[5],Not Active
same,logD,[6],3.7
same,inhibition (INH),[7],Not Active
same,inhibition,[8],inactive
same,inhibition,[9],inactive
same,inhibition,[10],inactive
same,solubility,[11],359 µM
same,inhibition,[12],inactive
same,inhibition,[13],inactive
same,Activity,[14],inactive
same,inhibition (INH),[15],Not Active
same,inhibition,[16],Active
same,Activity,[17],inactive
same,Activity,Homo sapiens [18],inactive
same,inhibition,[19],inactive
same,inhibition,[20],inactive
same,Activity,[21],inactive
same,Activity,[22],inactive
same,inhibition,[23],inactive
